Data from paper PMC5624728 (Journal of pharmaceutical innovation, 2017).
Values after ≈ are worked out from the molar mass of the structure shown. Values joined by “and” are separate entries in the source; they are usually repeats but may differ in a detail not shown here. Equal entries are not always repeated. Where two headings read alike, the source gives them in different places.

Key:
[1] = Solubility of CSIC in acetonitrile, water and water/acetonitrile; type: physicochemical; details: room temperature, 5 days
[2] = tested on: NNRTI resistance mutation K103N; details: compared to other NNRTIs; cited from earlier work
[3] = 25 °C/60% RH and 65 °C, at least 10 days, 40% acetonitrile
Oxidation stability = type: physicochemical; details: 3% H2O2, room temperature, up to 10 days
How it was run: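 Test compound dissolved at 100 μg/mL final in 40% (v/v) aqueous acetonitrile containing 3% H2O2. Kept at room temperature. Aliquots taken at set intervals up to 10 days. Drug content quantified by HPLC (flow 1.4 mL/min). Results given as mean ± standard deviation.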

[4] = tested on: HEC-1A human endometrial epithelial cells; details: 24 h exposure, MTT
[5] = tested on: J774A.1 mouse macrophage cells; details: J774A.1, 24 h exposure, MTT
HIV-1 RT = details: tight-binding inhibitor; cited from earlier work
Photolysis stability = type: physicochemical
How it was run: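 Half of each group was foil-wrapped as the dark control. All were held at 30 °C/65% RH under fluorescent light (2 × 20 watts) for 12 days. Aliquots at set times were assayed by HPLC. Light versus dark was compared by a repeated-measures mixed model with pairwise comparisons.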

HIV-1 = details: antiviral EC50; cited from earlier work
[6] = CSIC solubility in cosolvent matrixes; type: physicochemical
[7] = pH stability of CSIC in solution; type: physicochemical

For `NC(=O)c1[nH]c2ccc(Cl)cc2c1S(=O)(=O)c1ccccc1` [CSIC, 5-chloro-3-[phenylsulfonyl] indole-2-carboxamide], the Solubility ([1]; 40% (v/v) acetonitrile) was 0.36 mg/mL and 1.1 mM, the Solubility ([1]; 100% acetonitrile) was 1.7 mg/mL and 5.1 mM and the Solubility ([1]; water) was 0.0014 mg/mL and 4.3 μM. The “activity against K103N” value [2] was “retaining good activity”, the “drug concentration over time” value [3] was “remained unchanged” and the “log P” value was ~ 3. For the same molecule, the “Log P” value (1:1 (v/v) octanol/water) was 3.72, the “Log P” value (1:2 (v/v) octanol/water) was 3.72 and the “Log P” value (2:1 (v/v) octanol/water) was 3.69. The drug loss (Oxidation stability) was 20%, the “50% cytotoxic concentration (CC50)” value [4] was “greater than 5 μg/mL” and the “50% cytotoxic concentration (CC50)” value [5] was “greater than 5 μg/mL”. The “binding and dissociation behaviour” value (HIV-1 RT) was “binds rapidly but then dissociates very slowly”, the “stability stored in the dark” value (Photolysis stability; dark, 30 °C/65% RH, at least 12 days) was “stable” and the “decline of drug concentration” value (Photolysis stability; fluorescent light source (2 × 20 watts), 12 days) was 4%. For the same molecule, the EC50 (HIV-1) was ~1 nM and 1 nM, the Solubility ([6]; S1: PEG 400 0%, propylene glycol 50%, glycerin 50%) was 5.23 mg/mL (≈ 15.6 mM) and the Solubility ([6]; S2: PEG 400 12.5%, propylene glycol 37.5%, glycerin 50%) was 10.60 mg/mL (≈ 31.7 mM). The Solubility ([6]; S3: PEG 400 12.5%, propylene glycol 50%, glycerin 37.5%) was 12.85 mg/mL (≈ 38.4 mM), the Solubility ([6]; S4: PEG 400 25%, propylene glycol 25%, glycerin 50%) was 12.85 mg/mL (≈ 38.4 mM) and the Solubility ([6]; S5: PEG 400 25%, propylene glycol 37.5%, glycerin 37.5%) was 17.08 mg/mL (≈ 51 mM). For the same molecule, the Solubility ([6]; S6: PEG 400 25%, propylene glycol 50%, glycerin 25%) was 19.99 mg/mL (≈ 59.7 mM), the Solubility ([6]; S7: PEG 400 37.5%, propylene glycol 12.5%, glycerin 50%) was 20.46 mg/mL (≈ 61.1 mM) and the Solubility ([6]; S8: PEG 400 37.5%, propylene glycol 25%, glycerin 37.5%) was 21.81 mg/mL (≈ 65.1 mM). It also gave a Solubility ([6]; S9: PEG 400 37.5%, propylene glycol 37.5%, glycerin 25%) of 24.63 mg/mL (≈ 73.6 mM), a Solubility ([6]; S10: PEG 400 37.5%, propylene glycol 50%, glycerin 12.5%) of 22.59 mg/mL (≈ 67.5 mM) and a Solubility ([6]; S11: PEG 400 50%, propylene glycol 0%, glycerin 50%) of 22.86 mg/mL (≈ 68.3 mM). It also gave a Solubility ([6]; S12: PEG 400 50%, propylene glycol 12.5%, glycerin 37.5%) of 23.67 mg/mL (≈ 70.7 mM), a Solubility ([6]; S13: PEG 400 50%, propylene glycol 25%, glycerin 25%) of 24.31 mg/mL (≈ 72.6 mM) and a Solubility ([6]; S14: PEG 400 50%, propylene glycol 37.5%, glycerin 12.5%) of 28.21 mg/mL (≈ 84.3 mM). The Solubility ([6]; S15: PEG 400 50%, propylene glycol 50%, glycerin 0%) was 28.64 mg/mL (≈ 85.5 mM), the Solubility ([6]; S16: PEG 400:propylene glycol:glycerin 10:2:4 (PEG 400 62.5%)) was 22.7 mg/mL (≈ 67.8 mM) and the Solubility ([6]; S17: PEG 400:propylene glycol:glycerin 10:3:3 (PEG 400 62.5%)) was 20.7 mg/mL (≈ 61.8 mM). For the same molecule, the Solubility ([6]; S18: PEG 400:propylene glycol:glycerin 10:4:2 (PEG 400 62.5%), i.e. 5:2:1 w/w/w) was 30.2 mg/mL (≈ 90.2 mM), the Solubility ([6]; S19: PEG 400:propylene glycol:glycerin 6:1:1 (PEG 400 75%)) was 29.1 mg/mL (≈ 86.9 mM) and the Solubility ([6]; S20: PEG 400:propylene glycol:glycerin 3:1:0 (PEG 400 75%)) was 28.8 mg/mL (≈ 86 mM). For the same molecule, the drug loss ([7]; all pH conditions (1.2-10), at least 10 days, room temperature) was less than 5% and the “drug detected compared to time zero” value ([7]; all pH conditions, each time point up to 10 days) was “more than 95%”.
